Compounds with a hit are over-represented: about 1.8% of the library has one in this group of screens.
SIAE primary: inhibitors of human sialic acid acetylesterase SIAE. hit rate 0.69% among 370,000. Q9HAT2. SIAE FP-Rh probe binding, fluorescence polarization. AID 1053197. inhibition, % at 9.66 µM;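 active = inhibition above a cutoff: mean of compounds within the control limits plus 3 SD of those, cut at about 17% in these data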;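 also: 0% = plate median of compound wells and 100% = probe without SIAE protein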
Target sequence (Q9HAT2 whole entry, looked up): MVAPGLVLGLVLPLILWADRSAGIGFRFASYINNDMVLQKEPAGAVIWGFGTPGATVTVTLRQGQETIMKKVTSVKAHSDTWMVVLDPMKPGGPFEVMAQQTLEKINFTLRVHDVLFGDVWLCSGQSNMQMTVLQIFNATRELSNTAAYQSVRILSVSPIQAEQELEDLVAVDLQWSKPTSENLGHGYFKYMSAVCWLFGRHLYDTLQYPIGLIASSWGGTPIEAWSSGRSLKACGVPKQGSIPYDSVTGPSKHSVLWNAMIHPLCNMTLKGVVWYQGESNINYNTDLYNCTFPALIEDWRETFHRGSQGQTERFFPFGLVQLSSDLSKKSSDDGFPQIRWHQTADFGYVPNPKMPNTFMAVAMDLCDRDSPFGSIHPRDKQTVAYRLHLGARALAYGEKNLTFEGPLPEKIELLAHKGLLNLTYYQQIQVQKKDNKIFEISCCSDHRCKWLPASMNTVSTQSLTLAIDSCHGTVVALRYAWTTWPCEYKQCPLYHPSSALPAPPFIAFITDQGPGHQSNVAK
Fam108B counter: blocks mouse Fam108B hydrolase in RBBP9 counter-screen; recombinant Fam108B, FP-Rh probe fluorescence polarization; hit rate 0.33% among 300,000; inhibition, % at 9.51 µM;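 active = inhibition above the screen mean inhibition plus 3 SD, computed separately per campaign, cut at about 18% in these data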;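 also: inhibitors lower polarization as less probe binds the enzyme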
TCR-CD3 inh: inhibitors of human TCR-CD3 interaction; inhibition, % at 9.4 µM; hit rate 0.37% among 360,000; TAMRA-labeled TCR probe fluorescence, biochemical; AID 651800;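 also: recombinant mutant TCR 2C K166C tagged with TAMRA read by polarization; 0% = receptor in buffer alone and 100% = receptor with positive control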
HTRA1 inhibitor: HTRA1 (human) protease inhibition; AID 504803; inhibition, % at 5.96 µM; recombinant HTRA1, FP-rhodamine activity-based probe, fluorescence polarization; Q92743; hit rate 0.5% among 340,000; in the data active = inhibition above about 36%;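 also: 0% = enzyme with DMSO and 100% = wells lacking enzyme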
PME-1 inh: PME-1 (human) inhibition; recombinant PME-1, FP-Rh probe fluorescence polarization; Q9Y570; AID 2130; hit rate 0.53% among 320,000; inhibition, % at 5.9 µM;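 active = inhibition above the campaign mean of all compounds plus 3 SD, cut at about 26% in these data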;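 also: competitive labeling of PME-1 active site by serine hydrolase directed probe; 0% = PME-1 with DMSO and 100% = wells lacking PME-1 enzyme; inhibitors block probe labeling so polarization falls and inhibition rises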
ABHD4 inh: inhibitors of mouse ABHD4; Q8VD66; purified mABHD4, FP-Rh probe fluorescence polarization; inhibition, % at 8.92 µM; hit rate 0.54% among 370,000; AID 720543;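 active = inhibition exceeding the mean over every tested compound plus 3 SD, cut at about 30% in these data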;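 also: 0% = plate median of compound wells and 100% = S159A mutant with DMSO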
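Assay system: mouse ABHD4 enzyme, wild type / Also added: fluorescent activity-based probe FP-Rh / Doses: single nominal dose of 8.92 µM, 0.89% DMSO final / Timing: 45 min compound pre-incubation plus 60 min probe step, 25 °C / Signal: FP readout, ex 525 nm / em 598 nm / Control set: S159A mutant/DMSO as 100%, compound-well median as 0%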
Fam108b inh conf: Fam108b (mouse) hydrolase inhibition, confirmation assay; shares compounds with Fam108B counter; recombinant Fam108b, FP-Rh probe fluorescence polarization; inhibition, % at 9.51 µM; hit rate 44% among 930; AID 1978;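 active = inhibition above a limit from the primary screen, the mean over all compounds plus 3 SD, cut at about 19% in these data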;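 also: 0% = median of active Fam108b wells and 100% = catalytically dead S170A mutant; inhibitors free the probe so polarization falls as inhibition rises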
Fam108b ABPP HTS: inhibits mouse Fam108b in gel-based ABPP; recombinant Fam108b, fluorophosphonate probe; shares compounds with Fam108B counter; inhibition, % at 20 µM; AID 588649; hit rate 44% among 260; in the data active = inhibition above about 40%
HTRA1 inh conf: HTRA1 (human) inhibition, confirmation. shares compounds with HTRA1 inhibitor. recombinant HTRA1, FP-rhodamine activity-based probe, fluorescence polarization. inhibition, % at 5.96 µM. hit rate 66% among 1,600;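 active = mean inhibition over three repeats above a set limit taken from the earlier primary screen, cut at about 37% in these data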;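 also: 0% = HTRA1 with DMSO and 100% = wells lacking HTRA1; inhibitors block probe binding so polarization drops and inhibition rises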
BSA probe FL: counter-screen for TCR-CD3 interaction inhibitors: BSA probe; shares compounds with TCR-CD3 inh; TAMRA-labeled BSA probe fluorescence counterscreen; inhibition, % at 9.4 µM; hit rate 10% among 1,200; in the data active = inhibition above about 23%;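 also: 0% = buffer low control and 100% = reference high control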
TCR-CD3 conf: TCR-CD3 interaction inhibition, confirmation; shares compounds with TCR-CD3 inh; TAMRA-labeled TCR probe fluorescence binding assay; inhibition, % at 9.4 µM; hit rate 48% among 1,200
ABHD4 confirm: confirmation of mouse ABHD4 inhibitors; shares compounds with ABHD4 inh; purified mABHD4, FP-Rh probe fluorescence polarization; inhibition, % at 8.92 µM; hit rate 55% among 1,800;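 active = mean inhibition across replicates above the hit cutoff set in the primary screen, cut at about 30% in these data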;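 also: 0% = wild-type ABHD4 with DMSO and 100% = catalytically dead S159A mutant with DMSO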
SIAE confirm: human SIAE inhibition, confirmation | inhibition, % at 9.66 µM | AID 1117263 | shares compounds with SIAE primary | SIAE FP-Rh activity-based probe, fluorescence polarization | hit rate 13% among 2,300;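 active = mean inhibition of the replicates above the hit cutoff set in the primary screen, cut at about 17% in these data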;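 also: 0% = SIAE with DMSO and probe and 100% = probe without SIAE; inhibitors lower polarization as more probe stays unbound to SIAE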
Active calls of the source: *; . = no result given. Rule as the data show it, unless noted: active = inhibition above about 19%; inactive = the rest.

SMILES	SIAE primary	Fam108B counter	TCR-CD3 inh	HTRA1 inhibitor	PME-1 inh	ABHD4 inh	Fam108b inh conf	SIAE confirm	others
Cc1cc(N2CCN(CC(C)(C)O)C[C@H]2C)ccc1N1CCN(Cc2ccccc2)[C@@H](C)C1	1.9	.	-0.3	.	.	-1.8	.	.
Cc1ccc2nc(SCC(=O)N/N=C/c3ccco3)cc(C)c2c1	4.9	-3.2	5.8	-26.5	2.0	-3.1	.	.
CN(/N=C/c1ccc(O)cc1O)c1nc(-c2ccccc2)cc(-c2ccccc2)n1	19.9*	32.7*	-5.1	18.3	23.4	0.6	19.1*	5.8
Cc1cc(C(=O)COC(=O)c2ccc(O)cc2O)c(C)n1-c1ccc(OC(F)F)cc1	4.2	.	5.7	-14.3	.	-1.6	.	.
CCCCCCn1cc(CN2CC=CS2(=O)=O)nn1	-0.2	.	.	.	.	7.1	.	.
COc1ccc2nc(C)cc(N/N=C/c3cccc(OC)c3O)c2c1	24.1*	18.9*	0.7	6.7	14.3	25.4	-0.8	17.8*
Cc1ccc(C(C)C)c(OCc2ccc(C(=O)N/N=C/c3ccc(O)c(O)c3)cc2)c1	25.8*	34.7*	-0.8	63.2*	37.5*	18.1	-25.4	-14.0	HTRA1 inh conf=55.9*
N#Cc1c(N(CCO)CCO)nc(N)c2c(N)nc3c(c12)CC(=O)N3Cc1cccs1	.	0.8	.	17.9	4.4	.	.	.
Cc1ccc(Nc2ccc(C(N)=O)cc2[N+](=O)[O-])cc1C	8.6	2.7	-5.9	2.7	10.6	7.0	.	.
c1coc(-c2nc(-c3ccco3)c(-c3ccco3)nc2-c2ccco2)c1	28.9*	71.4*	26.5*	74.1*	4.1	54.2*	9.6	9.4	BSA probe FL=-6.6;TCR-CD3 conf=8.1;ABHD4 confirm=43.3*
CN1C(=O)/C(=C/c2ccc(-c3ccccc3[N+](=O)[O-])o2)SC1=Nc1ccc(Cl)c(C(=O)O)c1	19.0*	30.3*	7.6	10.3	12.1	17.1	11.2	15.4
Oc1ccc(Cl)cc1/C=C/c1ccc2cccc(O)c2n1	8.3	.	-1.7	5.3	.	-9.8	.	.
O=C(N/N=C/c1ccc(O)c(O)c1)c1ccc(CSc2cccc3cccnc23)cc1	41.5*	43.5*	16.1	56.8*	53.7*	22.9	25.9*	15.5	HTRA1 inh conf=85.0*
O=C(CCN1C(=O)/C(=C/c2ccc(F)cc2)SC1=S)NCCCn1ccnc1	-0.2	-5.0	-0.7	-8.4	-5.5	-15.8	.	.
c1cc2c3c(cccc3c1)NC(c1ccc3c(c1)OCO3)N2	27.5*	24.0*	-1.6	0.0	22.8	4.8	4.4	8.4
CCCCNC(=O)NS(=O)(=O)c1ccc(NC(=O)CSc2nnc(-c3cccs3)n2-c2ccc(OC)cc2)cc1	-9.7	.	.	.	.	-7.2	.	.
O=C(Nc1ccccc1)c1ccc2nc(-c3ccco3)c(-c3ccco3)nc2c1	22.4*	47.7*	24.1*	59.4*	8.1	46.7*	8.5	-1.5	HTRA1 inh conf=-20.0;ABHD4 confirm=21.9
Nc1ccc(C(=O)N/N=C\c2cc(N=Nc3cccc4ccccc34)ccc2O)cc1	36.4*	20.8*	12.6	55.5*	39.7*	16.0	17.5	18.7*	HTRA1 inh conf=91.5*
C=CCn1c(SCC(=O)c2ccc(OC)cc2)nnc1-c1cc2cccc(OC)c2o1	-4.6	-3.5	-1.0	-0.1	-1.0	4.0	.	.
CCOC(=O)/C(=N\Nc1ccc(Cl)cc1)c1csc(Nc2ccccc2)n1	19.9*	20.7*	2.1	27.8	29.2*	2.4	27.2*	-2.8
OCC[C@H]1C[C@@H](O)[C@H](O)[C@]2(Cc3ccccc3CCO2)O1	-0.8	4.7	3.6	4.8	-1.5	-7.9	.	.
S=C(NCc1ccc2[nH]c3c(c2c1)CCCC3)Nc1ccccc1	23.4*	21.4*	1.1	17.4	9.4	13.9	13.0	8.9
Cc1c(C(=O)N(C)CC(=O)Nc2cccc(F)c2)oc2c(Cl)cccc12	2.2	-2.4	-6.2	-18.6	-4.5	-4.7	.	.
O=C(OC12CCCN(C1)/C(=C/c1cccc(Cl)c1)C2)c1cccc(F)c1 (configuration not stated)	-2.6	.	.	.	.	2.8	.	.
COC(=O)C1CN(Cc2cn(CCC3OCCO3)nn2)CCS(=O)(=O)N1Cc1ccc(Cl)cc1 (configuration not stated)	-2.3	.	.	.	.	5.4	.	.
SMILES	SIAE primary	Fam108B counter	TCR-CD3 inh	HTRA1 inhibitor	PME-1 inh	ABHD4 inh	Fam108b inh conf	SIAE confirm	others
CCOC(=O)C1=C(C)N(c2ccccc2)C(=O)C1	-2.4	-0.7	4.5	-1.1	4.1	6.5	.	.
Cc1ccc(C(C)C)c(OCc2ccc(C(=O)N/N=C/c3cccc(O)c3O)cc2)c1	27.9*	28.2*	18.4	83.4*	49.4*	12.2	10.0	-0.5	HTRA1 inh conf=78.4*
COc1cc(OC)cc(C(=O)Oc2ccc(/C=N/Nc3nc4ccccc4s3)cc2OC)c1	19.1*	25.8*	-0.4	-12.2	30.9*	7.0	11.6	17.2*
NC(=O)c1c(N)[nH]c(C(=O)c2ccccc2)c1-c1ccccc1C(F)(F)F	4.1	.	.	.	.	1.6	.	.
COC(=O)c1ccc(=O)c2nc3/c(=C/O)c(O)cc(=O)c3[nH]c12	47.5*	33.4*	140.1*	60.8*	14.3	57.2*	48.5*	27.8*	ABHD4 confirm=59.1*
C[C@H](CO)N1C[C@H](C)[C@@H](CN(C)S(=O)(=O)c2ccc(F)cc2)Oc2ccc(NC(=O)Nc3ccccc3)cc2C1=O	-8.8	.	2.3	-20.6	.	-15.1	.	.
O=c1c(O)cccc2cc(O)c(O)c(O)c12	24.1*	48.8*	93.1*	58.0*	19.4	54.6*	31.1*	18.5*	Fam108b ABPP HTS=0.0;HTRA1 inh conf=60.0*;BSA probe FL=-4.5;TCR-CD3 conf=80.9*;ABHD4 confirm=52.1*
O=C(NC1CCCCN(Cc2cccc(C(F)(F)F)c2)C1=O)c1ccc(-c2ccccc2)cc1 (configuration not stated)	-1.6	.	.	.	.	-3.7	.	.
COc1cc(O)c(C(CC(=O)N2CC(C)OC(C)C2)c2ccc3c(c2)OCO3)c(OC)c1 (configuration not stated)	3.1	.	.	.	.	6.0	.	.
COC(=O)[C@H]1C[C@@]2(C#N)c3ccccc3N(C(=O)OC(C)(C)C)[C@H]2N1C(=O)OC(C)(C)C	3.7	.	.	.	.	2.5	.	.
COc1ccc2nc(-c3ccco3)c(-c3ccco3)nc2c1	22.8*	21.4*	31.1*	51.9*	-1.2	57.0*	53.7*	4.1	Fam108b ABPP HTS=35.0;HTRA1 inh conf=32.7;BSA probe FL=-9.4;TCR-CD3 conf=31.4*;ABHD4 confirm=28.6
